# This is a sample that favours compounds with a hit; in the whole collection about 3.5% have one here.
# RGS4 block = RGS4 inhibitors, primary screen, cell-based, HEK293 M3R inducible RGS4, calcium flux; actives 0.45% (n = 310,000); B-score at 10 µM; Fluo-4 calcium flux; hits give high values; triggered by carbachol at its EC20; Regulator of G-protein signaling 4 (Homo sapiens), P49798; AID 463165, 2010;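 active means B-score, a plate-corrected calcium signal, over three deviations above library mean, with baseline fluorescence within five deviations of library mean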;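 further: RGS4 expression induced by doxycycline in cells with stable M3 receptor; B-score is computed from the integrated fluorescence ratio over baseline after carbachol; higher B-score means a larger calcium signal and so more RGS4 inhibition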
# Target sequence (P49798 whole entry, looked up): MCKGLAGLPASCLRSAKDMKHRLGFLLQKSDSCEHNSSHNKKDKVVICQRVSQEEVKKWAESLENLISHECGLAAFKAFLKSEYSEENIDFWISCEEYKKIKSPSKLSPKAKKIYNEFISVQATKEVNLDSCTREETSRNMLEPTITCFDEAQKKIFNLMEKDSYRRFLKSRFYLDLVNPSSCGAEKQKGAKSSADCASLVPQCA
# MrgX1 agonist = agonists of human MrgX1 receptor, primary screen, HEK293 cells, Fluo-4 calcium flux; actives 0.44% (n = 310,000); Mas-related G-protein coupled receptor member X1 (Homo sapiens), Q96LB2; Fluo-4 calcium fluorescence, agonist mode; hits give high values; B-score at 10 µM;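 active means calcium response B-score plate-corrected fluorescence ratio at least 3 library SD, with starting fluorescence B-score inside 5 SD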
# Target sequence (Q96LB2 whole entry, looked up): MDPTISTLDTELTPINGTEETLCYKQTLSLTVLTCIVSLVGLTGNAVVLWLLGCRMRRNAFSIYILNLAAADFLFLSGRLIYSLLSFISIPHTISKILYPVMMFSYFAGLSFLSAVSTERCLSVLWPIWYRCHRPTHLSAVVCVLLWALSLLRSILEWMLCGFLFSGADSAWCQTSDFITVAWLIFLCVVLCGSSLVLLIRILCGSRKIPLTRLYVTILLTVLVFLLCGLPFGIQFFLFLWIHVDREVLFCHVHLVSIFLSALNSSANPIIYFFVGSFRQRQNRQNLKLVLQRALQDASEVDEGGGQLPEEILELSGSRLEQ
#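 Material: MrgX1-expressing HEK293 cells / Dosing: compound as first of three additions / Incubation: overnight seeding, then 1 h dark dye loading / Signal: Fluo-4 NW calcium fluorescence / Evaluation: B-scored fluorescence response ratio / Benchmarks: positive and negative control wells on each plate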
# MrgX1 PAM = positive allosteric modulators of MrgX1, primary screen, HEK293 cells, Fluo-4 calcium flux | actives 0.63% (n = 310,000) | B-score at 10 µM | AID 588675, 2011 | Mas-related G-protein coupled receptor member X1 (Homo sapiens), Q96LB2 | FDSS; hits give high values;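 active means plate-corrected calcium response at least 3 library SD above typical, normal starting fluorescence, not activating the receptor alone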;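 further: compound read alongside a low EC10 to EC30 dose of BAM8-22 agonist; peak minus trough fluorescence over baseline measured at the second addition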
# RGS4 pot = RGS4 potentiators or activators, primary screen, cell-based, HEK293 M3R inducible RGS4, calcium flux. carbachol calcium flux Fluo4; hits give low values. B-score at 10 µM. actives 0.92% (n = 310,000);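 active means B-score of the integrated calcium signal more than 4 SD below the library mean, with starting fluorescence not abnormally high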;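 further: negative B-score means reduced calcium response which marks RGS4 activation or potentiation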
#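 Assay system: HEK293 FlpIn-TREx cells, stable M3R, doxycycline-inducible RGS4 / Probe or stimulus: carbachol, ECmax concentration / Times: overnight RGS4 induction, 30 min dye load 37 °C, 20 min compound RT / Signal: kinetic calcium fluorescence imaging with Fluo4-AM dye, 2 µM / Measure: Agonist-evoked peak-minus-minimum fluorescence over baseline, integrated ratio, B score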
# MrgX1 antag = antagonists of human MrgX1 receptor, primary screen, HEK293 cells, Fluo-4 calcium flux; BAM8-22 antagonism; hits give low values; actives 1.3% (n = 310,000); B-score at 10 µM; AID 588676, 2011; Mas-related G-protein coupled receptor member X1 (Homo sapiens), Q96LB2;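 active means calcium-response B-score plate-corrected more than 3 library SD below zero, starting fluorescence within 5 deviations, no agonist response on first addition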;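 further: peak minus trough fluorescence over baseline after final BAM8-22 challenge near maximal dose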
# MrgX1 antag conf = MrgX1 receptor antagonists, duplicate retest, confirmation, HEK293 cells, Fluo-4 calcium flux | BAM8-22 calcium flux; hits give low values | shares compounds with MrgX1 antag | actives 19% (n = 2,300) | remaining BAM8-22 calcium response % of control (hits give low values), % at 10 µM;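 active means remaining agonist calcium response no higher than 100% minus 3 SD of agonist-only control wells, with starting fluorescence near control levels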;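 further: agonist BAM8-22 given at a near maximal EC90 to ECmax level; peak minus minimum fluorescence divided by baseline after agonist addition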
# HEK293 Ca flux = nonspecific calcium signal in parental HEK293, confirmation, counter-screen for MrgX1 antagonist project, parental HEK293 cells, Fluo-4 calcium flux. Fluo-4 calcium fluorescence, FDSS. fluorescence ratio F(max-min)/F0 at 10 µM. shares compounds with MrgX1 antag. AID 624111, 2012. actives 2% (n = 4,000);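 active means duplicate-averaged calcium fluorescence ratio at least three times the standard deviation of buffer wells, a nonspecific response in parental cells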
# HEK293 Ca counter = calcium response in parental HEK293 cells, primary screen, counter-screen for MrgX1 allosteric activator project, cell-based, Fluo-4 calcium flux, duplicate; AID 624114, 2012; actives 0.4% (n = 4,000); fluorescence ratio F(max-min)/F0 at 10 µM; Fluo-4 fluorescence ratio; hits give high values; shares compounds with MrgX1 antag;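 active means calcium fluorescence ratio, averaged over duplicates, at least 3 SD of the buffer-well ratio, meaning a nonspecific response in receptor-free cells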;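 further: untransfected parental HEK293 lacking MrgX1 used as counterscreen for MrgX1 allosteric activators; fluorescence change taken during the second addition on a kinetic imager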
# HEK293 Ca cntr2 = calcium response in parental HEK293 cells, primary screen, counter-screen for MrgX1 agonist project, cell-based, Fluo-4 calcium flux, duplicate, agonist mode | shares compounds with MrgX1 antag | Fluo-4 calcium fluorescence (FDSS); hits give high values | fluorescence ratio F(max-min)/F0 at 10 µM | actives 8.7% (n = 4,000);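 active means calcium fluorescence ratio at least three times the spread of buffer wells, meaning a non-specific response in parental cells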
# Hits are given with their value; - = inactive; . = not tested or not shown.
SMILES,RGS4 block,MrgX1 agonist,MrgX1 PAM,RGS4 pot,MrgX1 antag,MrgX1 antag conf,HEK293 Ca flux,HEK293 Ca counter,HEK293 Ca cntr2
O=C(Cn1ccc2cc(S(=O)(=O)N3CCCC3)ccc21)NCc1ccco1,-,-,-,-,-4.6,-,-,-,-
Cn1cccc1/C=C(/C#N)C(N)=S,-,-,-,-,-,.,.,.,.
CSc1cccc(-c2nnc(NC(=O)c3cccc(N4C(=O)CCC4=O)c3)o2)c1,-,-,-,-,-4.5,-,-,-,-
CCC(=O)Nc1cc(C(=O)NCC2CCCN2CC)c(OC)cc1N(C)C (centres undefined),-,-,-,-,-,.,.,.,.
CS(=O)(=O)c1ccc(CNC(=O)C2(C(F)(F)F)C/C(=C/CCO)CCCO2)cc1 (centres undefined),-,-,-,-,-4.77,-,-,-,-
CCC1CCCCN1C(=O)N[C@@H](Cc1ccccc1)C(=O)O (some centres undefined),-,-,-,-,-4.96,-,-,-,-
COC(=O)c1ccc(NC(=S)NCCc2ccccc2C)cc1,-,-,-,-,-5,-,-,-,-
COc1ccc(S(=O)(=O)n2ccc(C(C)Oc3ccc(-c4ccccc4)c(F)c3)n2)cc1 (centres undefined),-,-,-,-,-6.63,-,-,-,-
Cc1cc(-c2csc3ncnc(N4CCN(C)CC4)c23)cc(C)c1C,-,-,-,-,-4.9,-,-,-,-
Cc1ccc(Nc2c3c(nc4ncnn24)CC(C)CC3)cc1 (centres undefined),-,-,-,-,-,.,.,.,.
O=C(O)Cc1sc(NC2CCCCC2)nc1-c1ccc(Cl)cc1,-,-,-,-,-9.6,82%,-,-,-
O=c1oc2c3c4c(cc2s1)CCCN4CCC3,-,-,-,-,-,.,.,.,.
Cc1cc(C(=O)COC(=O)Cc2n[nH]c(=O)c3ccccc23)c(C)n1-c1ccc2c(c1)OCCO2,-,-,-,-,-,.,.,.,.
O=C(CC(Nc1ccc(F)cc1)C(=O)O)c1ccccc1 (centres undefined),-,-,-,-,-,.,.,.,.
CCCCc1cc(=O)oc2cc(C)cc(O)c12,-,-,-,-,-,.,.,.,.
CCCn1c(=O)c(C(=O)Nc2ccccc2)c(O)c2ccccc21,-,-,-,-,-,.,.,.,.
CCOc1ccccc1NC(=S)N1CCC(NC(=O)NC23CC4CC(CC(C4)C2)C3)CC1,-,-,-,-,-,.,.,.,.
COc1ccc2[nH]c3c(c2c1)CCN1C(=O)N([C@@H](C)C(=O)NCc2ccccc2OC)C(=O)[C@]31C,-,-,-,-,-,.,.,.,.
CCOC(=O)Cc1csc(NC(=O)c2c(O)c3c(n(CC(C)C)c2=O)CCCC3)n1,-,-,-,-,-6.8,81%,-,-,-
COc1ccc(C(CNC(=O)C(CCSC)NC(=O)c2ccccc2OC)N2CCCCC2)cc1 (centres undefined),-,-,-,-,-,.,.,.,.
CCN(CC)S(=O)(=O)c1ccc(C(=O)Nc2cc3oc4ccccc4c3cc2OC)cc1,-,-,-,-,-6.8,-,-,-,-
S=C(NCc1ccncc1)Nc1ccc(Br)cc1Cl,-,-,-,-,-6.3,68%,-,-,-
